# thrombin 1536 – thrombin (human) inhibition; alpha-thrombin, Boc-VPR-AMC fluorogenic substrate cleavage; 220,000 compounds, 0.26% hits; inhibition, % at 5 µM; P00734;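 active = inhibition at or above 40%; inactive = inhibition below 40%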;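 also: 0% = enzyme with no compound and 100% = wells without enzyme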
#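 Test system: human alpha-thrombin protein / Dosing: one concentration per compound, 5 µM, with 0.2% DMSO / Medium: pH 7.5 Tris-saline with Tween 20 / Benchmarks: no-compound enzyme wells and no-enzyme blanks / Read-out basis: percent inhibition of thrombin substrate cleavage / Timing: reaction at room temperature / Measured by: fluorescence, ex 355 nm, em 460 nm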
# Biofilm kill mix – mixtures killing C. albicans biofilm | C. albicans biofilm persisters + clotrimazole, fluorescence viability; primary screen in compound mixtures of four per well | inhibition, % at 7.6 µM | 120,000 compounds, 0.02% hits | AID 1242;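 active = inhibition above 30.3% in the primary screen of four-compound pools, then above 30% when the compound was retested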;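 also: compounds exposed to preformed 24 h biofilms for 48 h; 0% = untreated biofilm control and 100% = clotrimazole plus chlorhexidine kill blank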
#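 Test system: C. albicans CAF4-2 wild-type biofilms; buffer or medium: RPMI/MOPS medium, pH 7.0; schedule: 24 h biofilm formation, then 48 h compound exposure, 37 °C; detection: Alamar Blue fluorescence; measure: percent inhibition of biofilm viability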
# Hep lipid drop – hepatic lipid droplet formation modulation; AID 1656; 240,000 compounds, 0.4% hits; AML12 mouse hepatocytes, oleate lipid droplets, BODIPY imaging; inhibition, % at 6.5 µM;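 active = lipid droplet intensity inhibited by at least 50%, with more than 500 cells counted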
#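 Assay system: AML12 hepatocytes (mouse) / Also added: 100 µM oleic acid challenge / Times: overnight treatment with compound plus oleate / Detection: high-content imaging of BODIPY-stained droplets and DAPI nuclei / Evaluation: % inhibition of lipid droplet signal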
# FXIIa inh 1536 – blocks human coagulation factor XIIa protease activity; P00748; purified FXIIa, Boc-QGR-AMC fluorogenic substrate, 2 h; inhibition, % at 5 µM; 220,000 compounds, 0.3% hits; AID 800; in the data active = inhibition above about 40%;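 also: 0% = enzyme with no compound and 100% = blank without enzyme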
# FXIa inh – inhibitors of human coagulation factor XIa | P03951 | purified FXIa, Boc-Glu-Ala-Arg-AMC fluorogenic substrate | inhibition, % at 5 µM | 220,000 compounds, 0.14% hits | AID 798;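 active = inhibition of at least 40%; inactive = inhibition below 40%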;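 also: fluorescence of freed AMC excited at 355 nm; 0% = enzyme without compound and 100% = no enzyme blank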
# Target sequence (P03951 19-387 limits assumed): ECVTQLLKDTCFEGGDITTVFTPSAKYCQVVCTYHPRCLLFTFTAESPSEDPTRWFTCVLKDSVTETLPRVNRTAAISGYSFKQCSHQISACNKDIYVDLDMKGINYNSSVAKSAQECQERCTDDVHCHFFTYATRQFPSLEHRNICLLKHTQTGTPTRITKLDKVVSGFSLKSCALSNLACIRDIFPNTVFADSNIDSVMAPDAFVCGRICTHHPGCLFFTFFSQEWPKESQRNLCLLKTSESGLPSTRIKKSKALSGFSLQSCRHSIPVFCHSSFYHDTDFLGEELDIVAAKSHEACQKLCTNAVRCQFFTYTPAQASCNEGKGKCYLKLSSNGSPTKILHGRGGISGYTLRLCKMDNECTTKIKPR
# Target sequence (P03951 388-625 limits assumed): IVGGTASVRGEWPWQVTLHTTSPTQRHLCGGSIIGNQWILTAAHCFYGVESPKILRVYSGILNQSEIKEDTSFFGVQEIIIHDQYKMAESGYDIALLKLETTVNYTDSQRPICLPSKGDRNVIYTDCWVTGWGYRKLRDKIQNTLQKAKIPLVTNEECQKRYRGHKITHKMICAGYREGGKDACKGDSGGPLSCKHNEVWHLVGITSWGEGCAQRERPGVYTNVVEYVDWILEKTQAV
# hK5 inh – inhibitors of human kallikrein 5. recombinant hK5, fluorogenic AMC substrate cleavage. inhibition, % at 5 µM. 210,000 compounds, 0.59% hits;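 active = inhibition of 40% or more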;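 also: 0% = enzyme controls without compound and 100% = no-enzyme blanks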
# Hep lipid conf – confirmation of inhibitors of hepatic lipid droplet formation; shares compounds with Hep lipid drop; AML12 mouse hepatocytes, BODIPY lipid droplet imaging; droplets induced with 100 µM oleic acid; inhibition, % at 5.2 µM; 870 compounds, 65% hits; AID 463183;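 active = inhibition of lipid droplet metric at least 50%, with more than 300 cells in each of four replicates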;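 also: plate controls were DMSO with oleic acid for no effect and 5 µM Triacsin-C for full effect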
# AML12 tox img – AML12 hepatocyte cytotoxicity (counter-screen). shares compounds with Hep lipid drop. AML12 mouse hepatocytes, DAPI nuclear morphology cytotoxicity imaging; hits give high values; cells fed 100 µM oleate overnight. z-score at 5 µM. 870 compounds, 3% hits. AID 463200; in the data active = z-score above about 6.3;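 also: compound exposure lasted overnight at 37 °C before fixation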
# AML12 tox ATP – AML12 hepatocyte cytotoxicity, confirmed. shares compounds with Hep lipid drop. AML12 mouse hepatocyte viability, ATP luminescence; cells loaded with 100 µM oleic acid. cytotoxicity, % at 50 µM. 530 tested, under 10 active. AID 463219;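 active = cytotoxicity above 50% in each of four replicates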;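 also: compound exposure lasted overnight at 37 °C before the ATP read; 0% = DMSO-treated cells and 100% = wells with no cells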
# * marks the source's active call; other numbers are inactive results; · = no result shown. This is a sample that favours compounds with a hit; in the whole collection about 1.1% have one here.
SMILES,thrombin 1536,Biofilm kill mix,Hep lipid drop,FXIIa inh 1536,FXIa inh,hK5 inh,Hep lipid conf,AML12 tox img,AML12 tox ATP
O=C(Cn1ncc2c1-c1ccccc1OC2)Nc1cccc(Cl)c1,1,·,·,14,2,-4,·,·,·
O=C(Cn1nc(-c2cccc(Cl)c2)ccc1=O)Nc1ccc(C(=O)NC2CC2)cc1,-9,22,52*,8,13,-1,87*,0.0057,13
CCOc1ccc(NC(=O)CSc2nc3ccccc3nc2N2CCCC2)cc1,·,·,81*,·,·,·,106*,-1,13
COC(=O)c1c(N2C(=O)[C@H]3[C@@H](C2=O)[C@]2(C(=O)Nc4c(C)cc(C)cc42)N2CCC[C@@H]32)sc(C)c1C,1,15,68*,3,-6,-2,32,0.064,·
COc1ccc(CCNC(=O)CCOc2cc(C)ccc2C)cc1OC,·,·,68*,·,·,·,91*,-0.092,12
Cc1cc2nn(-c3ccc(F)cc3)nc2cc1N,·,·,14,·,·,·,·,·,·
COC(=O)c1ccccc1NC(=O)N1CCCC1,4,·,3,11,-1,-5,·,·,·
O=C(N/C(=C\c1ccccc1)C(=O)N1CCOCC1)c1ccccc1Cl,·,·,-2,·,·,·,·,·,·
COCCNC(=O)C(=O)NNS(=O)(=O)c1ccc2ccccc2c1,-8,30,-6,5,-5,0,·,·,·
C=CCSc1n[nH]c(-c2ccc(OCCCC)cc2)n1,3,·,54*,12,-3,-18,98*,0.3,13
COCCCn1c(SCC(=O)Nc2ccc(NC(=O)c3ccco3)c(OC)c2)nc2ccccc2c1=O,1,-7,104*,17,9,-23,104*,-0.47,7
COCCN1C(=O)/C(=C/c2ccc(N3CCCC3)cc2C)SC1=S,1,-9,105*,8,5,2,105*,-0.08,·
COc1ccc(C)cc1NC(=O)CCNS(=O)(=O)c1cccc(C(F)(F)F)c1,·,·,55*,·,·,·,83*,0.18,6
CCN(Cc1ccccc1)C(=O)c1oc2ccc(S(=O)(=O)N3CCOCC3)cc2c1C,·,·,-2,·,·,·,·,·,·
COc1cc(C(=O)NC(=S)N(CCc2ccccc2)CCc2ccccc2)cc(OC)c1OC,1,4,-7,10,7,-5,·,·,·
O=C(C[n+]1ccc(C(=O)NCCCO)cc1)c1cccc(Br)c1,-5,24,-14,6,1,-4,·,·,·
CC1CCCCN1Cc1c(O)ccc2c(=O)c(-c3ccccc3)coc12 (stereo not drawn),·,·,87*,·,·,·,-35,1,·
Cc1cccc(NC(=O)CSc2nc3ccccc3nc2N2CCCC2)c1C,·,·,55*,·,·,·,63,-0.26,·
COc1ccc(-c2csc(NC(=O)c3ccc(OCC(=O)N4CCOCC4)c(OC)c3)n2)cc1,-5,12,83*,9,-3,-15,107*,-0.56,53
CCC(C)(C)NC(=O)C(c1ccc(OC)cc1)N(Cc1ccccc1)C(=O)CCC(=O)Nc1cc(C)on1 (stereo not drawn),·,·,54*,·,·,·,92*,-0.42,9
Cc1cc(NC(=O)c2ccc(Cl)cc2)ccc1NC(=O)c1ccccc1Cl,·,·,3,·,·,·,·,·,·
Nc1nc(-c2ccc(Cl)cc2)c(N=Nc2ccc(S(=O)(=O)N3CCOCC3)cc2)s1,-3,4,65*,13,12,-9,33,0.73,·
CCOC(=O)c1ccc(N2CCN(c3ccccc3F)CC2)c(NC(=O)Nc2ccccc2)c1,0,-8,52*,23,22,-13,100*,-0.15,-5
COc1cc(C(=O)Nc2cccc(NC(=O)c3cccs3)c2)cc(OC)c1OC,·,·,13,·,·,·,·,·,·
O=[N+]([O-])c1ccc(C(=S)N2CCN(c3ccc(F)cc3)CC2)cc1,-1,-4,-2,0,-5,-7,·,·,·
SMILES,thrombin 1536,Biofilm kill mix,Hep lipid drop,FXIIa inh 1536,FXIa inh,hK5 inh,Hep lipid conf,AML12 tox img,AML12 tox ATP
COc1ccc(CN(C)C(=O)CNC(=O)Cc2cccc3ccccc23)c(OC)c1OC,·,·,53*,·,·,·,82*,-0.31,16
Cc1c(O)ccc(/C=N/Nc2nc(-c3cccnc3)nc3ccccc23)c1O,1,7,52*,5,0,3,81*,11*,·
CN(C1=C(NC(=O)c2ccc(Cl)cc2)C(=O)c2ccccc2C1=O)c1ccccc1,-21,1,69*,22,20,-3,91*,-0.93,·
CC(C)(C)NC(=O)CSc1nc2ccc(Nc3nc(N4CCOCC4)nc(N4CCOCC4)n3)cc2s1,0,-14,53*,-5,10,-21,89*,0.59,-2
CCNS(=O)(=O)c1ccc(CCC(=O)N2CCc3ccccc3C2)cc1,·,·,-4,·,·,·,·,·,·
CCOc1ccccc1NC(=S)NCc1ccco1,17,·,-49,18,-2,45*,·,·,·
CCC(C)NC(=O)[C@H]1N2C(=O)c3c(ccc(OC)c3OC)C2SC1(C)C (stereo partly drawn),·,·,15,·,·,·,·,·,·
COc1ccc(C(=O)CCC(=O)NCCc2c[nH]c3ccccc23)cc1OC,·,·,124*,·,·,·,99*,0.65,16
CCC(C(=O)N/N=C(\C)c1cccnc1)c1ccccc1 (stereo not drawn),·,·,-45,·,·,·,·,·,·
CCOC(=O)C(NC(=O)c1ccccc1)(OCc1ccccc1)C(F)(F)F (stereo not drawn),-9,7,54*,0,-17,2,66*,-0.86,15
COc1ccc(C2=NS(=O)(=O)N(C)C(C(=O)N3CCCCC3C)=C2)cc1 (stereo not drawn),·,·,-6,·,·,·,·,·,·
COc1ccc(-c2nc(CS(=O)CC(=O)NCCc3ccc(OC)c(OC)c3)c(C)o2)cc1 (stereo not drawn),·,·,-2,·,·,·,·,·,·
O=C(CN1C(=O)c2ccccc2S1(=O)=O)c1ccccc1,3,9,7,11,6,1,·,·,·
C=C(C)[C@@H]1CC[C@]2(C(=O)O)CC[C@]3(C)C(CCC4[C@@]5(C)CC[C@H](O)C(C)(C)C5CC[C@]43C)C12 (stereo partly drawn),·,·,58*,·,·,·,20,0.66,·
Cc1cc(=O)oc2ccc(OCC(=O)NCc3ccco3)cc12,-1,·,17,19,8,3,·,·,·
CCOc1ccccc1NC(=O)CCC(=O)Nc1ccccc1OCC,-2,·,60*,6,-17,-31,94*,-0.26,12
Cn1cc([N+](=O)[O-])c(C(=O)n2cccn2)n1,2,22,21,11,0,0,·,·,·
CCOC(=O)CN1CC23C=CC(O2)C(C(=O)Nc2ccc4c(c2)OCO4)C3C1=O (stereo not drawn),-3,·,10,9,2,1,·,·,·
Cc1cc(C(=O)OC(C)C(=O)Nc2nc(-c3ccccc3)cs2)c(C)o1 (stereo not drawn),10,·,87*,28,12,23,111*,-0.8,4
CCOc1cc(C(=O)Nc2ccc(N3CCN(S(C)(=O)=O)CC3)cc2)cc(OCC)c1OCC,-3,·,61*,6,-1,0,93*,0.8,7
CCOC(=O)N1CCN(C(=O)CN(c2ccccc2OC)S(=O)(=O)c2ccc(OC)cc2)CC1,0,10,0,9,-6,8,·,·,·
C=C(C)c1cccc(C(C)(C)NC(=O)Nc2ccccc2OCC)c1,-10,11,52*,8,-4,-13,53,0.035,·
O=C(CSc1nc2ccccc2o1)Nc1nncs1,-2,·,-35,18,19,-25,·,·,·
Cc1cc(C(=O)NCc2ccc(F)cc2)n(-c2ccccc2)n1,-2,19,1,7,-3,1,·,·,·
O=C(NCc1cccs1)C1CCC(CNS(=O)(=O)c2ccccc2)CC1 (stereo not drawn),-13,20,-8,8,-6,0,·,·,·
